pIC50: −log10 of the molar value.
Columns and labels:
Cytochrome P450 2D6 = Cytochrome P450 2D6 (Homo sapiens, UniProt P10635); assay: Inhibition of CYP2D6 (unknown origin); assay type: ADME
Cytochrome P450 1A2 = target: T1, Cytochrome P450 1A2 (Homo sapiens, UniProt P05177); assay: Inhibition of CYP1A2 (unknown origin); assay type: ADME
T1 sequence (P05177 whole entry): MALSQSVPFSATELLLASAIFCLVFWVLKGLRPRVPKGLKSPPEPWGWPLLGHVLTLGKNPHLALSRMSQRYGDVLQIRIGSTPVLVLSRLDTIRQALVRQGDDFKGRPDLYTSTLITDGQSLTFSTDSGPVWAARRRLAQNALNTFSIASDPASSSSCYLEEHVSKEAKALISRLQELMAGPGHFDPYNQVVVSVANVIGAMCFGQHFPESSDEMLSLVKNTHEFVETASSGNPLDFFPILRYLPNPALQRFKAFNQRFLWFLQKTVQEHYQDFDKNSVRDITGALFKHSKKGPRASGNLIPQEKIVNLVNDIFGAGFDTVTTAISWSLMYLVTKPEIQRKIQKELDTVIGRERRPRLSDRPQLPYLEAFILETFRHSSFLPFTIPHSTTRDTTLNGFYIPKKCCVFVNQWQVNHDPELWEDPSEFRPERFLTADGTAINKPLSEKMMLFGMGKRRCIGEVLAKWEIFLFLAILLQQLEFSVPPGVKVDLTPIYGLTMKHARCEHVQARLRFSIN

Cytochrome P450 3A4 = Cytochrome P450 3A4 (Homo sapiens, UniProt P08684); assay: Inhibition of CYP3A4 (unknown origin); assay type: ADME
[1] = target: T2, Toll-like receptor 7 (Homo sapiens) (UniProt Q9NYK1); assay: Agonist activity at TLR7 in human PBMC assessed as suppression of HCV replicon replication in human HuH7 luc/neo cells harboring RNA encoding bicistronic expression construct comprising wild type HCV type 1b NS3-NS5B regions exposed to conditioned media from compound treated PBMCs by luciferase reporter gene assay; assay type: cell-based
T2 sequence (whole entry): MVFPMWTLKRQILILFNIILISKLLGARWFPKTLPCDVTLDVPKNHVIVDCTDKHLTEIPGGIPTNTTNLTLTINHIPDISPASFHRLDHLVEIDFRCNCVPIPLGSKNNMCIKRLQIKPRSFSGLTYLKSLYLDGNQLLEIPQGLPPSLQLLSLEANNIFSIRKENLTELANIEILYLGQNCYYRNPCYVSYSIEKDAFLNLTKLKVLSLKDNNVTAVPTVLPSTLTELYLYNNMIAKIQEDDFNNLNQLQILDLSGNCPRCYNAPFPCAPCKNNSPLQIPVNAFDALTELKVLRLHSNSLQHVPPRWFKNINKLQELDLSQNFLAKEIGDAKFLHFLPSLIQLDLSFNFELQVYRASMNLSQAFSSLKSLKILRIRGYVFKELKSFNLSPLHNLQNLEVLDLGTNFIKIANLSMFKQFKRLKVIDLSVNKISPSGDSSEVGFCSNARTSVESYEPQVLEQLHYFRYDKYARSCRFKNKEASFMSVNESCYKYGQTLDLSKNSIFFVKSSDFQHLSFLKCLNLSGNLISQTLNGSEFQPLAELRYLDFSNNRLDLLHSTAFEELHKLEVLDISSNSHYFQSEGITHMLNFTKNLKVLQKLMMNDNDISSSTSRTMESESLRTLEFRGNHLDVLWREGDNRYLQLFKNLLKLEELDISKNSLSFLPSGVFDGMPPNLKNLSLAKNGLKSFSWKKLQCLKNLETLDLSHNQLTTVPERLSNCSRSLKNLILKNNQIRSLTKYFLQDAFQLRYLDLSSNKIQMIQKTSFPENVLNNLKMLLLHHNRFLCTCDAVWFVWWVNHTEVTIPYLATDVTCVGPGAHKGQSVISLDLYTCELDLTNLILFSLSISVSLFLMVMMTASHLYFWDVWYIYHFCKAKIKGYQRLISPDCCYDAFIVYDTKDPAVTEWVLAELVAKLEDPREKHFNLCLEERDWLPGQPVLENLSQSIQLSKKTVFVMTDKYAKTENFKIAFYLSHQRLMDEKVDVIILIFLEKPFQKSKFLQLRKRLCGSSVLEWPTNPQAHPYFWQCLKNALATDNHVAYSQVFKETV
Summary of the method: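 PBMCs from buffy coats of at least two donors (Ficoll), in RPMI with 10% human AB serum, 2 x 10^5 cells/well, incubated overnight with compound. Supernatant transferred onto Huh7-luc/neo replicon cells plated the day before (2.2 x 10^3/well). Luciferase read after 24 h. EC50 is the concentration applied to PBMCs giving 50% luciferase reduction. Recombinant IFN-α2a standard.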

Cytochrome P450 2C8 = target: T3, Cytochrome P450 2C8 (Homo sapiens, UniProt P10632); assay: Inhibition of CYP2C8 (unknown origin); assay type: ADME
T3 sequence (P10632 whole entry): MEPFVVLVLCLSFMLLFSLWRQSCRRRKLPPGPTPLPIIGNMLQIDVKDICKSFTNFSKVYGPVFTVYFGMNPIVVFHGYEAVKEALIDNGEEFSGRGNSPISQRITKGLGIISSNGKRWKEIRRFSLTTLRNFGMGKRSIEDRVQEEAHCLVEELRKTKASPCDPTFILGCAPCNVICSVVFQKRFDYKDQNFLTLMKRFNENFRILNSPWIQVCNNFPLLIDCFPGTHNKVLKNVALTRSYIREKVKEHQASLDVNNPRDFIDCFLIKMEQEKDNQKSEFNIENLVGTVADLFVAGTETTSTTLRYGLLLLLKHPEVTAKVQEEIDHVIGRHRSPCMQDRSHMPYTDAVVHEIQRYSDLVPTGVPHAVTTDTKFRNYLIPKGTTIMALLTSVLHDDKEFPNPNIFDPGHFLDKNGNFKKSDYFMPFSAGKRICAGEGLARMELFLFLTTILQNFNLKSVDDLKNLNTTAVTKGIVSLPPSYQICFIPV

Homo sapiens = species: Homo sapiens; assay: Selectivity index, ratio of MEC for agonist activity at human TLR8 expressed in HEK293 cells to MEC for agonist activity at human TLR7 expressed in HEK293 cells as; assay type: cell-based
Summary of the method: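 Ratio of TLR8 to TLR7 LEC from HEK293 NFκB-luciferase reporter assays. Cells were transiently transfected with TLR7 or TLR8 construct plus NFκB-luc and treated with compound for 6 h at 37°C. LEC is the lowest concentration with signal at least two-fold above the assay SD, from quadruplicate dose-response curves.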

[2] = Oral bioavailability in Sprague-Dawley rat at 10 mg/kg; assay type: ADME, organism-based; conditions: in vivo
[3] = AUClast in Sprague-Dawley rat portal vein at 10 mg/kg, po; assay type: ADME, organism-based; set-up: dose 10 mg/kg, time 0 - last, route oral
Summary of the method: (§1)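 Healthy male Sprague-Dawley rats given a single oral dose of 10 mg/kg. Portal vein plasma, systemic plasma and liver sampled. Cmax and Tmax determined, and AUC over 0–last. Liver/plasma ratio calculated from AUC(0-last).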

[4] = Ratio of AUClast in liver to AUClast in plasma of Sprague-Dawley rat at 10 mg/kg, po; assay type: ADME, organism-based; conditions: liver and plasma; summary of the method: as §1
[5] = Metabolic stability in rat liver microsomes assessed as drug metabolism after 15 mins at 1 uM
[6] = Cmax in Sprague-Dawley rat plasma at 10 mg/kg, po; assay type: ADME, organism-based; set-up: dose 10 mg/kg, route oral; summary of the method: as §1
[7] = Cmax in Sprague-Dawley rat portal vein at 10 mg/kg, po; assay type: ADME, organism-based; set-up: dose 10 mg/kg, route oral; summary of the method: as §1
[8] = Tmax in Sprague-Dawley rat at 10 mg/kg, po; assay type: ADME, organism-based; conditions: in vivo; summary of the method: as §1
[9] = AUClast in Sprague-Dawley rat plasma at 10 mg/kg, po; assay type: ADME, organism-based; set-up: dose 10 mg/kg, time 0 - last, route oral; summary of the method: as §1

Chain of Cytochrome P450 2D6 (P10635 whole entry): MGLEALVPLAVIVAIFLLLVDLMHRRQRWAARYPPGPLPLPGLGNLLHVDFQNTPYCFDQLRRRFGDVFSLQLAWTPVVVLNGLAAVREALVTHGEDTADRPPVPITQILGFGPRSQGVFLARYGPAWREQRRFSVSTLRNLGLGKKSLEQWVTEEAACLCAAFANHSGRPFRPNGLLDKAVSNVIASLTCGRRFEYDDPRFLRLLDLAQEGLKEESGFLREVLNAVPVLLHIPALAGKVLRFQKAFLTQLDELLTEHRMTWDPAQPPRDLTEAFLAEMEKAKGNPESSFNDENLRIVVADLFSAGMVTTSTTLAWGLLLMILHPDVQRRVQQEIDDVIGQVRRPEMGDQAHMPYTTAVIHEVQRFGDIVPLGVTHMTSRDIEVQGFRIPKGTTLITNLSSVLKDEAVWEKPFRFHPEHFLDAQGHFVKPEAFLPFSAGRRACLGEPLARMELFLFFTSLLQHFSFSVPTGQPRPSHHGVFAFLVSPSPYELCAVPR
Chain of Cytochrome P450 3A4 (P08684 whole entry): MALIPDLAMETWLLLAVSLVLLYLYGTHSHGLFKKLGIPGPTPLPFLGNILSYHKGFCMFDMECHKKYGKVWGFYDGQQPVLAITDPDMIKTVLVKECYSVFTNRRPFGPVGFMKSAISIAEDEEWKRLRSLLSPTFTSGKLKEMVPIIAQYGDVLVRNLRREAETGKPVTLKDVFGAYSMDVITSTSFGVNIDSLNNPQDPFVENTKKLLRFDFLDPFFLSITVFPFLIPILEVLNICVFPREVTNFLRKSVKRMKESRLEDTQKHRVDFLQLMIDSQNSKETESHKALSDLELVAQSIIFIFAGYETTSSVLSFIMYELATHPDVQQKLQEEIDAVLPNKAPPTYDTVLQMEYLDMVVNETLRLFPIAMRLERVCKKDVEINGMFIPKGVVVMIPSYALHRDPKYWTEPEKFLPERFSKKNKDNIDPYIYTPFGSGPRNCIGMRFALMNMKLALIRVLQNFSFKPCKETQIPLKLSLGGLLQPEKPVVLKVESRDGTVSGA

Compound `CCCCNc1nc(N)nc2cccc(OCc3nccc(OC)c3OC)c12` has a pIC50 (Cytochrome P450 2D6) of less than 5.00, a pIC50 (Cytochrome P450 1A2) of 5.39 and a pIC50 (Cytochrome P450 3A4) of 5.00. For the same compound, the MEC [1] was 0.034 µM and the pIC50 (Cytochrome P450 2C8) was less than 5.00.

With `CCCCNc1nc(N)nc2cccc(C(=O)N[C@H](C)c3ccccc3)c12` the pIC50 (Cytochrome P450 2D6) was less than 5.00, the pIC50 (Cytochrome P450 1A2) was less than 5.00 and the pIC50 (Cytochrome P450 3A4) was less than 5.00. The MEC [1] was greater than 25 µM and the pIC50 (Cytochrome P450 2C8) was less than 5.00.

For `CCCCNc1nc(N)nc2cccc(OCc3cccnc3)c12`, the pIC50 (Cytochrome P450 2D6) was less than 5.00, the pIC50 (Cytochrome P450 1A2) was 6.05 and the pIC50 (Cytochrome P450 3A4) was 5.17. It also gave an MEC [1] of 0.011 µM and a pIC50 (Cytochrome P450 2C8) of less than 5.00.

Work on `CCCCNc1nc(N)nc2cccc(OCc3ccc(CO)cc3OC)c12` yielded a pIC50 (Cytochrome P450 2D6) of 5.36, a pIC50 (Cytochrome P450 1A2) of less than 5.00 and a pIC50 (Cytochrome P450 3A4) of less than 5.00. For the same compound, the MEC [1] was 0.018 µM, the pIC50 (Cytochrome P450 2C8) was less than 5.00 and the Ratio (Homo sapiens) was greater than 200.

`CCCCNc1nc(N)nc2cccc(C(=O)N(C)Cc3ccccc3)c12` showed a pIC50 (Cytochrome P450 2D6) of 5.25, a bioavailability [2] of 1.2% and an AUC(0-t) [3] of 621 ng·h/mL. The pIC50 (Cytochrome P450 1A2) was less than 5.00, the Kp [4] was 30 and the metabolised at 0.25 h, 1 µM [5] was 99%. The Cmax [6] was 9 ng/mL, the pIC50 (Cytochrome P450 3A4) was 5.07 and the MEC [1] was 0.27 µM. The Cmax [7] was 209 ng/mL, the Tmax [8] was 30 min and the pIC50 (Cytochrome P450 2C8) was less than 5.00. It also gave an AUC(0-t) [9] of 37 ng·h/mL.

In the case of `CCCCNc1nc(N)nc2cccc(OCc3ccccc3OC)c12`, the pIC50 (Cytochrome P450 2D6) was less than 5.00, the pIC50 (Cytochrome P450 1A2) was 5.54 and the pIC50 (Cytochrome P450 3A4) was less than 5.00. For the same compound, the MEC [1] was 0.33 µM, the pIC50 (Cytochrome P450 2C8) was less than 5.00 and the Ratio (Homo sapiens) was 90.

`CCCCNc1nc(N)nc2cccc(C(=O)NC)c12` showed a pIC50 (Cytochrome P450 2D6) of less than 5.00, a pIC50 (Cytochrome P450 1A2) of less than 5.00 and a pIC50 (Cytochrome P450 3A4) of less than 5.00. It also gave an MEC [1] of 0.15 µM and a pIC50 (Cytochrome P450 2C8) of less than 5.00.

Work on `CCCCNc1nc(N)nc2cccc(OCc3ccccn3)c12` yielded a pIC50 (Cytochrome P450 2D6) of less than 5.00, a pIC50 (Cytochrome P450 1A2) of 5.89 and a pIC50 (Cytochrome P450 3A4) of less than 5.00. It also gave an MEC [1] of 0.043 µM and a pIC50 (Cytochrome P450 2C8) of less than 5.00.

`CCCCNc1nc(N)nc2cccc(C(=O)NC(C)C)c12` gave a pIC50 (Cytochrome P450 2D6) of less than 5.00, a pIC50 (Cytochrome P450 1A2) of less than 5.00 and a pIC50 (Cytochrome P450 3A4) of less than 5.00. The MEC [1] was 0.56 µM and the pIC50 (Cytochrome P450 2C8) was less than 5.00.

Work on `CCCCNc1nc(N)nc2ccccc12` yielded a bioavailability [2] of 5.4%, an AUC(0-t) [3] of 1520 ng·h/mL and a Kp [4] greater than 100. It also gave a metabolised at 0.25 h, 1 µM [5] of 95%, a Cmax [6] of 33 ng/mL and a Cmax [7] of 583 ng/mL. The Tmax [8] was 30 min and the AUC(0-t) [9] was 56 ng·h/mL.

`CCCCNc1nc(N)nc2cccc(C(=O)N[C@@H](C)c3ccccc3)c12` gave a pIC50 (Cytochrome P450 2D6) of less than 5.00, a bioavailability [2] of 20% and an AUC(0-t) [3] of 902 ng·h/mL. For the same compound, the pIC50 (Cytochrome P450 1A2) was less than 5.00, the Kp [4] was 36 and the metabolised at 0.25 h, 1 µM [5] was 54%. For the same compound, the Cmax [6] was 87 ng/mL, the pIC50 (Cytochrome P450 3A4) was less than 5.00 and the MEC [1] was 0.14 µM. The Cmax [7] was 276 ng/mL, the Tmax [8] was 240 min and the pIC50 (Cytochrome P450 2C8) was less than 5.00. For the same compound, the Ratio (Homo sapiens) was greater than 250 and the AUC(0-t) [9] was 439 ng·h/mL.

Work on `CCCCNc1nc(N)nc2cccc(OCc3ccccc3)c12` yielded a pIC50 (Cytochrome P450 2D6) of 5.24, a pIC50 (Cytochrome P450 1A2) of 6.52 and an MEC [1] of 0.04 µM. The pIC50 (Cytochrome P450 2C8) was less than 5.00 and the Ratio (Homo sapiens) was 10.

In the case of `CCCCNc1nc(N)nc2cccc(C(=O)NCc3ccccc3)c12`, the pIC50 (Cytochrome P450 2D6) was 5.18, the pIC50 (Cytochrome P450 1A2) was less than 5.00 and the pIC50 (Cytochrome P450 3A4) was less than 5.00. The MEC [1] was 0.03 µM and the pIC50 (Cytochrome P450 2C8) was less than 5.00.
